Source: PubChem
PHOSPHO1 inh = PubChem AID 1565 | recombinant PHOSPHO1, absorbance phosphatase assay | inhibition, % at 13.3 µM | actives 1.1% (n = 290,000); in the data active = inhibition above about 60%
TbMetRS inhib = T. brucei MetRS inhibitors, primary screen, biochemical, luminescence; methionyl-tRNA synthetase (Trypanosoma brucei brucei); inhibition, % at 11.9 µM; actives 0.4% (n = 360,000); purified T. brucei MetRS, ATP depletion, Kinase-Glo luminescence;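 active = inhibition above a per-plate cutoff of the control wells' mean inhibition plus 3 SD, cut at about 5.5% in these data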;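 note: 0% = DMSO wells median and 100% = median of wells with control inhibitor compound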
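Test system: purified T. brucei MetRS enzyme. Also added: ATP, methionine and E. coli bulk tRNA substrates. Compound: 11.9 µM single point. Schedule: 15 min enzyme-compound preincubation, 2 h reaction, 10 min detection, 25 °C. Signal: luciferase luminescence of residual ATP, Kinase-Glo. Evaluation: percent inhibition versus plate control medians. Controls: DMSO wells, low control.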
APOBEC3G inh = APOBEC3G DNA deaminase inhibitors, primary screen, biochemical, fluorescence, single-stranded DNA substrate, uHTS; inhibition, % at 20 µM; DNA dC->dU-editing enzyme APOBEC-3G (Homo sapiens), Q9HC16; AID 493012, 2011; actives 0.28% (n = 330,000); recombinant A3G, ssDNA deamination FAM/TAMRA fluorescence;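 active = inhibition of at least 40% at 20 µM, with no more than 30% in the related APOBEC3A deaminase screen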;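 note: plate controls were DMSO wells with A3G for no effect and wells lacking A3G enzyme for full effect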
pCIP destab = p/CIP-EGFP fusion destabilizers, primary screen, fluorescence, F442A cells | Q05BA5 | 16 h | actives 0.01% (n = 290,000) | decrease of EGFP signal, % at 10 µM;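 active = EGFP signal decrease of at least 30% at 10 µM or well 3 SD below plate mean, unless failing retest; inactive = the rest, including hits failing retest or dose response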
Target sequence (Q05BA5 1-1403): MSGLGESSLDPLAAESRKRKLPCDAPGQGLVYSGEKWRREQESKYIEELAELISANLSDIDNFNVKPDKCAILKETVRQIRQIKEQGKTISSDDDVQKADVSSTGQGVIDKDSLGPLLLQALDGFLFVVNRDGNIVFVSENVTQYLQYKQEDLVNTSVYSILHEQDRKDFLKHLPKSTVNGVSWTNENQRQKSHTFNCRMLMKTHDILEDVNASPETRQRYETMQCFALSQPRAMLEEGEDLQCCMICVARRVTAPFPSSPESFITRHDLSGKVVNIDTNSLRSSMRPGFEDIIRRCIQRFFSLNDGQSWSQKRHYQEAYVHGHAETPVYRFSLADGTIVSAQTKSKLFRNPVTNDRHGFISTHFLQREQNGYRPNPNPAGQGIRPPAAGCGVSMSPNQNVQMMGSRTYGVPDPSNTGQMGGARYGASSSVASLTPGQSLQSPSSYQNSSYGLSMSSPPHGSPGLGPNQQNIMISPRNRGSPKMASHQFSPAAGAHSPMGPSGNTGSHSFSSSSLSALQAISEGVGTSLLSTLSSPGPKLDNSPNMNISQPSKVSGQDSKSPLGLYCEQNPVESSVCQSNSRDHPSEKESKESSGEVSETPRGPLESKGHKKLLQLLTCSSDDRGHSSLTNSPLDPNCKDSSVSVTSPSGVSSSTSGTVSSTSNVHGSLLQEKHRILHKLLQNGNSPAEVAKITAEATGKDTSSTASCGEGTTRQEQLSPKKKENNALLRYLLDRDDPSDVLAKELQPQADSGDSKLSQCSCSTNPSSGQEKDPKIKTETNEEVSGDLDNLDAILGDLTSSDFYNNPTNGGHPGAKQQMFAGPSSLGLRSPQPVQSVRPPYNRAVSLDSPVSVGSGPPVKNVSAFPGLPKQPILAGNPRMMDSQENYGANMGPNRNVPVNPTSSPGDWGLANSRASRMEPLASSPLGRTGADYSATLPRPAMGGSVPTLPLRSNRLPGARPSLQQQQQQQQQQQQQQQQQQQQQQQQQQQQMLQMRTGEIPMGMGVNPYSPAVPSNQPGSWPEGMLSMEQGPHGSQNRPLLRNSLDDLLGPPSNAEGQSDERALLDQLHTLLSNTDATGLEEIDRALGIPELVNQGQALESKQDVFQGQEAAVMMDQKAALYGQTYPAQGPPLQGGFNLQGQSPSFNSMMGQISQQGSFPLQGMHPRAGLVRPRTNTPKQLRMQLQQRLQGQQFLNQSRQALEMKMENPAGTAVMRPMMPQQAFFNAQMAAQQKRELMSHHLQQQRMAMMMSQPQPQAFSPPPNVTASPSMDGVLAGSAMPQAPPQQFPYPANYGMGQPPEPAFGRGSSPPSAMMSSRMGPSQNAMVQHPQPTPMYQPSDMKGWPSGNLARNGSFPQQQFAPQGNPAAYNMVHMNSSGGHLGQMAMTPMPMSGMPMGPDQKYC
A3A deaminase = APOBEC3A ssDNA deaminase inhibitors, primary screen, selectivity assay for APOBEC3G inhibitor project, biochemical, FAM/TAMRA oligo cleavage fluorescence. DNA dC->dU-editing enzyme APOBEC-3A (Homo sapiens), P31941. recombinant A3A, FAM/TAMRA ssDNA deamination fluorescence. inhibition, % at 20 µM. actives 0.41% (n = 330,000);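 active = at least 40% inhibition at 20 µM here, with at most 30% in a related deaminase screen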;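 note: plate controls were A3A with DMSO for no effect and wells lacking A3A enzyme for full effect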
Active calls of the source: *; nt = no result shown. A selection: hits, their analogues and other compounds. The true share with any hit is near 1.8%.

SMILES | PHOSPHO1 inh | TbMetRS inhib | APOBEC3G inh | pCIP destab | A3A deaminase
Cc1cc(-n2c(C)cc(C(=O)CSc3ncnc4ccccc34)c2C)no1 | 84* | -2 | -4 | -10 | -2
O=C(CSc1ncccc1-c1nc2ccccc2[nH]1)NC1CC1 | 13 | 1 | -1 | 3 | 6
CCN(CC)c1ccc(NC(=O)CN2CCN(S(=O)(=O)c3cc(Cl)ccc3OC)CC2)cc1 | 93* | 0 | 6 | -1 | 7
O=C(CCc1ccccc1O)N/N=C/c1ccc(Sc2cccc3cccnc23)o1 | 98* | 2 | -5 | -1 | -2
CCN(CC)c1ccc(NC(=O)c2ccccc2F)cc1S(=O)(=O)Nc1ccccc1OC | 64* | -1 | 32 | -17 | 3
CC(C)CC(=O)Nc1ccc(C(=O)NNC(=S)NC(=O)C2CCCCC2)cc1 | 93* | -1 | 9 | -9 | -5
CCOC(=O)CSC1=C(C#N)C(c2ccc(F)cc2)C(C(C)=O)=C(C)N1 (stereo not given) | 79* | -1 | -1 | 5 | 1
Cc1ccc(-c2nnc(SCC(=O)CC(=O)Nc3ccccc3)n2C)cc1 | -8 | 0 | -7 | -14 | -7
Cc1cc(C(=O)NNC(=O)c2ccc(C)s2)c(C)o1 | nt | 0 | -8 | nt | -2
CCOc1ccc2[nH]c3c(N4CCc5ccccc5C4)ncnc3c2c1 | 23 | 2 | -5 | 4 | -3
COc1cc(N2CCC(O)CC2)ccc1Nc1nnc(Cl)c(Nc2ccccc2S(C)(=O)=O)n1 | nt | 0 | nt | nt | nt
c1ccc(Cc2noc(CN3CCC(CN4CCOCC4)CC3)n2)cc1 | 61* | -2 | -9 | -3 | 1
CCCN1Cc2cccc(C(=O)NCc3ccccc3OC)c2C1=O | 6 | -1 | -1 | -5 | 2
O=C1c2cccc3c([N+](=O)[O-])ccc(c23)C(=O)N1c1ccccn1 | 34 | 0 | -8 | -203 | -3
COc1cc(C(=S)N2CCC(C)CC2)ccc1O | 66* | 0 | -1 | -20 | -1
c1ccc(-c2nnc(SCc3nc4ccccc4[nH]3)n2Cc2ccco2)cc1 | 96* | 3 | 2 | 1 | 3
CCN(CC)c1ccc(/C=C/c2cccc[n+]2C)c(OC)c1 | 19 | -1 | -13 | -728 | 37
N#Cc1cc2c([nH]c1=S)CCCCCC2 | 93* | -1 | 39 | 0 | -6
CCOc1ccc(NC(=O)CSc2nnc(C34CC5CC(CC(C5)C3)C4)n2C)cc1 | 20 | -1 | 0 | -8 | 2
CCCn1c(O)c(C=Nc2ccccc2)sc1=S | 41 | 0 | -4 | -4 | -5
Brc1ccccc1CN1CCN(Cc2c[nH]c3ccccc23)CC1 | nt | nt | 3 | nt | 1
CCOc1ccc(C2CC(=O)n3nc(C45CC6CC(CC(C6)C4)C5)nc3S2)cc1OC (stereo not given) | 84* | 0 | 1 | -2 | 0
S=c1[nH]c(-c2ccccc2)cn1-c1ccccc1 | 20 | -1 | -5 | -4 | -5
CCOc1cc(CNS(=O)(=O)c2ccc3c(c2)CC(=O)N3C)cc(OCC)c1OCC | 65* | 0 | -3 | -7 | -1
COc1ccccc1NC(=O)CSc1nnc(-c2ccc(NC(C)=O)cc2)n1C | 106* | -1 | 0 | 9 | 21
SMILES | PHOSPHO1 inh | TbMetRS inhib | APOBEC3G inh | pCIP destab | A3A deaminase
O=C(CSc1nccn1-c1ccc(F)cc1)NCc1ccc2c(c1)OCO2 | 65* | -1 | -7 | -2 | -1
O=C(CCn1cccc(C(F)(F)F)c1=O)Nc1cccc(C(F)(F)F)c1 | -5 | -1 | -8 | -5 | -3
O=Cc1ccc(N2CCN(S(=O)(=O)c3ccc4c(c3)CC(=O)N4)CC2)cc1 | nt | 1 | nt | nt | nt
Cc1cc(C)n2nc(SCC(=O)c3cc(C)n(-c4cc(C)on4)c3C)nc2n1 | 102* | 0 | -6 | -28 | -3
c1ccc(CN2CCC3(CC2)Nc2ccccc2S3)cc1 | -10 | 1 | -2 | -4 | -1
COc1ccc(C)cc1N1CC(C(=O)Nc2cccc(C(=O)NC3CC3)c2)CC1=O (stereo not given) | nt | 0 | nt | nt | nt
COc1ccc(CNC(=O)C2CCCN(S(=O)(=O)c3ccc(F)cc3)C2)cc1 (stereo not given) | 13 | -1 | -4 | 6 | -1
CCn1c(-c2cc3ccccc3cc2O)n[nH]c1=S | 92* | -1 | 21 | 2 | -2
C=CCn1c(-c2ccoc2C)n[nH]c1=S | 81* | -1 | -7 | -6 | -5
CC(C)n1c(N2CCN(S(=O)(=O)c3cccc([N+](=O)[O-])c3)CC2)nc2ccccc21 | 61* | -1 | -3 | -7 | -2
COc1ccccc1C1CC(c2cccs2)=Nc2ccccc2S1 (stereo not given) | 94* | 0 | -1 | 13 | -3
COc1cc(-c2nnc(SCc3cccnc3)n2C)cc(OC)c1O | 31 | 0 | -4 | 1 | -1
CC(=O)Nc1sc(N)nc1-c1ccccc1 | 80* | 0 | -7 | 1 | -2
CCC(=O)N1CCC1(C)C(=O)Nc1cc(OC)ccc1OC (stereo not given) | nt | 0 | nt | nt | nt
OC(c1ccc(Cl)c(Cl)c1)c1ncc(-c2ccc(C(F)(F)F)cc2)[nH]1 (stereo not given) | nt | 3 | nt | nt | nt
N#CCc1cccnc1Sc1ccc(Cl)cc1 | nt | 0 | -3 | nt | -1
CC1CCCN(CCCNC(=O)c2ccc(N3CCCC3=O)cc2)C1 (stereo not given) | 36 | 0 | -4 | -12 | -3
COc1cc(C(C(=O)NC2CCCC2)N(C(=O)Cc2cccs2)C2CC2)cc(OC)c1OC (stereo not given) | -6 | 0 | -6 | 9 | -1
COCCNc1nc(=S)[nH]c2cc(OC)c(OC)cc12 | 68* | -1 | -4 | -11 | -4
CCC(C(=O)NCCC(C)C)n1ccc2cc(S(=O)(=O)N3CCCCC3)ccc21 (stereo not given) | 63* | 0 | 5 | -16 | 1
C/C(N)=C(/C#N)C(=O)CSc1nnc(Nc2c(C)cccc2C)s1 | 67* | 0 | 8 | 4 | 17
CCOC(=O)C1(C)CCN1C(=O)c1cccc(C#N)c1 (stereo not given) | nt | 0 | nt | nt | nt
O=C(Cc1ccc(Br)cc1)N(Cc1ccccc1)c1ccccn1 | 63* | 0 | -1 | -8 | 0
